# Laboratory results as given in ChEMBL document CHEMBL4368874, “Synthesis, biological evaluation, and structure activity relationship (SAR) study of pyrrolidine amide derivatives as N-acylethanolamine acid amidase (NAAA) inhibitors” (Medchemcomm, 2019).
# Activity calls are given as the source filed them. The calls are words filed in the database; no cut-off is given here.
# T1: N-acylethanolamine-hydrolyzing acid amidase (Rattus norvegicus, UniProt Q5KTC7)
# T1 sequence (Q5KTC7 whole entry): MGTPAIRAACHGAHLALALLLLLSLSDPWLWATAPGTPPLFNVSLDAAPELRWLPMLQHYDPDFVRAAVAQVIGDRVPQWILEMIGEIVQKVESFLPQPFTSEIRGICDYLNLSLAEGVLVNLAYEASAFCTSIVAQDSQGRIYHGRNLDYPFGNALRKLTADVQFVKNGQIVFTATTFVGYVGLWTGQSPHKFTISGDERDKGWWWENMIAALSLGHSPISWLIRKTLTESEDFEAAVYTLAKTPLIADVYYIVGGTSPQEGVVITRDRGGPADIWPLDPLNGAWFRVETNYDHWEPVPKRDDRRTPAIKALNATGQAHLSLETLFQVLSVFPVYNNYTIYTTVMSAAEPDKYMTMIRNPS
# T2: Fatty-acid amide hydrolase 1 (Rattus norvegicus, UniProt P97612)
# T2 sequence (P97612 whole entry): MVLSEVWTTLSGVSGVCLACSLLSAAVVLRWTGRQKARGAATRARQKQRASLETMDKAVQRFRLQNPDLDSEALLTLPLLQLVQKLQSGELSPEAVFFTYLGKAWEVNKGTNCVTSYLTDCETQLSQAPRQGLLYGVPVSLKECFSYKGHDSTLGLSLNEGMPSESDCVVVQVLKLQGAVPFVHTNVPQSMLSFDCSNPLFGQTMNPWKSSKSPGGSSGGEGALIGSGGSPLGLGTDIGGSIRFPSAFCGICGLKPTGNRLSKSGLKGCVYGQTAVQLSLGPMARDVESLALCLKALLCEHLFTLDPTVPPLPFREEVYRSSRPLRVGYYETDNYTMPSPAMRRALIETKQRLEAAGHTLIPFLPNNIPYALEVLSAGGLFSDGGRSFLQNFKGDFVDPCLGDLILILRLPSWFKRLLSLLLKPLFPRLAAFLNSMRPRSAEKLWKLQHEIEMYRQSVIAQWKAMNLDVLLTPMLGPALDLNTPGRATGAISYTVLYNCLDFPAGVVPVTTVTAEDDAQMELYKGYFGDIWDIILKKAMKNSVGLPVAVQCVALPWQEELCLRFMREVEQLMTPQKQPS
# T3: N-acylethanolamine-hydrolyzing acid amidase (Rattus norvegicus) (UniProt Q5KTC7)
# T3 sequence (whole entry): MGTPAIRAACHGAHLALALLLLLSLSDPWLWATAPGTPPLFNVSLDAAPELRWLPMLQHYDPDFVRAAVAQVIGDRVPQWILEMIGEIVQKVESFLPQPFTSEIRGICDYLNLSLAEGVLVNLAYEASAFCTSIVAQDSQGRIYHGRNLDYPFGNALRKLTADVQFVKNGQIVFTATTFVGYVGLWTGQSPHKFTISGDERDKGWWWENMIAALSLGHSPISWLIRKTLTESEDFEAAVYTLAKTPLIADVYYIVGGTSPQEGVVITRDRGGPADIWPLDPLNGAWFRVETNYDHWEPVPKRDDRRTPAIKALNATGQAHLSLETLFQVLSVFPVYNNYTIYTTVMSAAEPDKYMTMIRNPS
# T4: Acid ceramidase (Rattus norvegicus) (UniProt Q6P7S1)
# T4 sequence (whole entry): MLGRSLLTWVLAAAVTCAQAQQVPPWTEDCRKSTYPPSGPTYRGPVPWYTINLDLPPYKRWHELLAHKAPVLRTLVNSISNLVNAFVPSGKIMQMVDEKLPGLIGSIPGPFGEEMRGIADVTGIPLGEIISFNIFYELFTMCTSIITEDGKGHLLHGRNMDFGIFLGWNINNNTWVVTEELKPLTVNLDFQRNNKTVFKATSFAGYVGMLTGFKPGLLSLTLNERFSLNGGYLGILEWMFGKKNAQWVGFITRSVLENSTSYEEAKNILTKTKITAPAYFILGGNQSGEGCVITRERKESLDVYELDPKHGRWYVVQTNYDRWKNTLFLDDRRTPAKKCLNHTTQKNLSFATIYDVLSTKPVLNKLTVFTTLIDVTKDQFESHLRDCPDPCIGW
# Legend:
# [1] = target: T1, N-acylethanolamine-hydrolyzing acid amidase; assay: Inhibition of rat NAAA expressed in HEK293 cells using heptadecenoylethanolamide as substrate after 30 mins HPLC-MS/MS analysis
# Summary of the method: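 Enzyme source: HEK293 cells stably overexpressing rat NAAA, grown in DMEM/10% FBS with G418. Cells were sonicated in 20 mM Tris-HCl pH 7.5 with 0.32 M sucrose, and the 800 × g supernatant was used. 30 µg protein was incubated with 25 µM heptadecenoylethanolamide for 30 min at 37 °C in 50 mM phosphate pH 4.5 with 0.1% Triton X-100 and 3 mM DTT. Stopped with methanol containing heptadecanoic acid internal standard; remaining substrate measured by HPLC-MS/MS; IC50 from curve fitting.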
# [2] = target: T2, Fatty-acid amide hydrolase 1; assay: Inhibition of rat FAAH expressed in HEK293 cells using [3H]AEA as substrate after 30 mins HPLC-MS/MS analysis; type: cell-based; conditions: in the assay text read “anandamide” for “[3H]AEA”
# Summary of the method: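 Lysate supernatant from HEK293 cells overexpressing rat FAAH (sonication in Tris-sucrose, 800 × g spin). 30 µg protein incubated at 37 °C with 25 µM anandamide in 50 mM Tris-HCl pH 8.0 containing 0.05% fatty-acid-free BSA. Quenched with methanol containing heptadecanoic acid internal standard; remaining substrate quantified by HPLC-MS/MS; IC50 by curve fitting.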
# [3] = target: T3, N-acylethanolamine-hydrolyzing acid amidase (Rattus norvegicus); assay: Reversible inhibition of rat NAAA expressed in HEK293 cells at 5 uM using heptadecenoylethanolamide as substrate after 8 hrs by rapid dilution based HPLC-MS/MS analysis; type: cell-based
# [4] = Half life in pH 5 phosphate buffer by HPLC analysis; type: physicochemical
# Summary of the method: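 Compound at 1 µM final (DMSO ≤1%) in 50 mM phosphate buffer pH 5.0, held at 37 °C for 16 h; remaining compound determined by HPLC.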
# [5] = Half life in rat 80% plasma by HPLC analysis; type: ADME, cell-free
# Summary of the method: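 Fresh rat plasma diluted to 80% (v/v) with PBS pH 7.4. Compound added to 1 µM final (DMSO ≤1%), incubated at 37 °C for 16 h; remaining compound measured by HPLC.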
# Mus musculus [6] = assay: Anti-inflammatory activity in mouse model of LPS-induced acute lung injury assessed as reduction in leukocytes in lungs at 30 mg/kg, po qd for 5 days by hematoxylin and eosin staining-based light microscopic analysis; type: functional, organism-based
# Summary of the method: (§1)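 129s mice (20-22 g), randomly grouped at 6-8 per group. Under anesthesia they received intratracheal LPS (7 mg/kg) in PBS. From the day of LPS they got oral dosing once daily at 30 mg/kg in saline with 5% PEG 400 and 5% Tween 80, or vehicle alone. Killed 5 days after LPS. Lungs were fixed in paraformaldehyde at 4 °C, paraffin-embedded, cut at 5 µm and H&E-stained.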
# Mus musculus [7] = assay: Anti-inflammatory activity in mouse model of LPS-induced acute lung injury assessed as reduction in lung edema at 30 mg/kg, po qd for 5 days by hematoxylin and eosin staining-based light microscopic analysis; type: functional, organism-based; summary of the method: as §1
# Mus musculus [8] = assay: Anti-inflammatory activity in mouse model of LPS-induced acute lung injury at 30 mg/kg, po qd for 5 days co-treated with 2 mg/kg, ip bid PPAR-alpha antagonist MK886 by hematoxylin and eosin staining-based light microscopic analysis; type: functional, organism-based
# Summary of the method: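 129s mice (20-22 g), 6-8 per group, were anesthetized and given intratracheal LPS (7 mg/kg) in PBS. Oral dosing at 30 mg/kg once daily (vehicle: saline, 5% PEG 400, 5% Tween 80) started on the LPS day, together with MK886 at 2 mg/kg i.p. Sacrifice at day 5. Lungs were fixed in paraformaldehyde, embedded in paraffin, sectioned at 5 µm and stained with H&E.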
# [9] = Half life in pH 7.4 tris-HCl buffer by HPLC analysis
# [10] = target: T2, Fatty-acid amide hydrolase 1; assay: Inhibition of rat FAAH expressed in HEK293 cells using anandamide as substrate after 30 mins HPLC-MS/MS analysis
# [11] = target: T4, Acid ceramidase (Rattus norvegicus); assay: Inhibition of rat acid ceramidase at 100 uM using N-lauroylceramide as substrate after 30 mins by LC-MS analysis relative to control
# Summary of the method: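 100 µg recombinant rat acid ceramidase incubated for 30 min at 37 °C in 50 mM phosphate pH 5.0 with 0.1% Triton X-100, 3 mM DTT, 100 µM N-lauroylceramide substrate and test compound. Stopped with methanol containing 1 nmol heptadecanoic acid; products analysed by LC/MS.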
# Rattus norvegicus = species on record: Rattus norvegicus; assay: Selectivity ratio of IC50 for rat FAAH expressed in HEK293 cells to IC50 for rat […]; type: cell-based
# [12] = compound: O=C(/C=C/c1ccc(-c2ccccc2)cc1)N1CCCC1; assay: Competitive inhibition of rat NAAA expressed in HEK293 cells assessed as substrate Vmax at 5 uM using heptadecenoylethanolamide as substrate after 30 mins by Michaelis Menten plot analysis (reference value: 5.89 +/- 0.12 nmol/min/mg protein); type: cell-based
# [13] = compound: O=C(/C=C/c1ccc(-c2ccccc2)cc1)N1CCCC1; assay: Competitive inhibition of rat NAAA expressed in HEK293 cells assessed as substrate Km at 5 uM using heptadecenoylethanolamide as substrate after 30 mins by Michaelis Menten plot analysis (reference value: 207 +/- 16 uM); type: cell-based
IC50 [1],Molecule,further results
1.5 µM,O=C(/C=C/c1ccc(-c2ccccc2)cc1)N1CCCC1,IC50 [2]: 550 µM; inhibition [3]: Active; half-life [4]: > 16 h; half-life [5]: > 16 h; Activity (Mus musculus [6]): Active; Activity (Mus musculus [7]): Active; Activity (Mus musculus [8]): inactive; half-life [9]: > 16 h
8.3 µM,Cc1cccc(CCCCCCC(=O)N2CCCC2)c1,–
2.8 µM,O=C(CCC1CCC(Oc2ccccc2)CC1)N1CCCC1 (configuration not stated),IC50 [2]: 45.1 µM
14.1 µM,O=C(CCCCCCc1cccs1)N1CCCC1,–
> 100 µM,COC(=O)c1ccc(CCCCCCC(=O)N2CCCC2)cc1,–
> 100 µM,CCCc1cccc(CCCCCCC(=O)N2CCCC2)c1,–
16.5 µM,Cc1cccc(-c2ccc(CCC(=O)N3CCCC3)cc2)c1,–
5.6 µM,O=C(CCCCCCc1ccc(O)cc1)N1CCCC1,–
> 100 µM,COc1cccc(CCCCCCC(=O)N2CCCC2)c1,–
> 100 µM,O=C(CCc1ccc(-c2cccs2)cc1)N1CCCC1,–
> 100 µM,Cc1ccccc1-c1ccc(CCC(=O)N2CCCC2)cc1,–
3.7 µM,O=C(CCCCCCc1cccc(Cl)c1)N1CCCC1,–
2.5 µM,O=C(CCc1ccc(-c2ccsc2)cc1)N1CCCC1,–
> 100 µM,O=C(O)c1cccc(CCCCCCC(=O)N2CCCC2)c1,–
8 µM,O=C(CCCCCCc1ccc(F)cc1)N1CCCC1,–
34.5 µM,O=C(CCCCCCc1ccc(Cl)cc1)N1CCCC1,–
> 100 µM,O=C(CCCC/C=C/c1ccc(OCc2ccccc2)cc1)N1CCCC1,–
> 100 µM,O=C(CCc1ccc(-c2cccnc2)cc1)N1CCCC1,–
> 100 µM,O=C(CCCCCCc1cccnc1)N1CCCC1,–
0.5 µM,O=C(CCc1ccc(C2CCCCC2)cc1)N1CCCC1,inhibition [11]: < 10%; Ratio IC50 (Rattus norvegicus): > 200
> 100 µM,COC(=O)c1cccc(CCCCCCC(=O)N2CCCC2)c1,–
> 100 µM,O=C(O)c1ccc(CCCCCCC(=O)N2CCCC2)cc1,–

# Further lines, the molecule ahead of its results:
Molecule,IC50 [1],further results
O=C(CCc1ccc(-c2ccccc2F)cc1)N1CCCC1,2.8 µM,–
O=C(CCc1ccc(-c2cccc(F)c2)cc1)N1CCCC1,1.8 µM,–
O=C(CCCCCCc1ccccc1F)N1CCCC1,13.7 µM,–
O=C(CCCCCCC1CCCCC1)N1CCCC1,5.7 µM,–
O=C(CCCCCCc1cccc(F)c1)N1CCCC1,7.3 µM,–
CCCc1ccc(CCCCCCC(=O)N2CCCC2)cc1,> 100 µM,–
Cc1ccc(-c2ccc(CCC(=O)N3CCCC3)cc2)cc1,33.2 µM,–
O=C(CCCC/C=C/c1cccc(OCc2ccccc2)c1)N1CCCC1,> 100 µM,–
O=C(CCc1ccc(-c2ccccn2)cc1)N1CCCC1,> 100 µM,–
O=C(CCc1ccc(Oc2ccccc2)cc1)N1CCCC1,> 100 µM,IC50 [2]: 120 µM
O=C(/C=C/C=C/c1ccc2c(c1)OCO2)N1CCCC1 [TRICHOSTACHINE],4.1 µM,IC50 [10]: 61.3 µM
Cc1ccc(CCCCCCC(=O)N2CCCC2)cc1,9.6 µM,–
O=C(CCc1ccc(-c2ccc(Cl)cc2)cc1)N1CCCC1,48.6 µM,–
O=C(CCc1ccc(-c2ccccc2)cc1)N1CCCC1,–,IC50 [2]: 91.5 µM
O=C(CCCCCCc1ccccn1)N1CCCC1,> 100 µM,–
O=C(CCCCCCc1ccsc1)N1CCCC1,13.2 µM,–
O=C(CCCCc1ccc2c(c1)OCO2)N1CCCC1,5.5 µM,IC50 [2]: 42.8 µM
O=C(CCc1ccc(-c2cccc(Cl)c2)cc1)N1CCCC1,25.4 µM,–
O=C(CCc1ccc(-c2ccccc2Cl)cc1)N1CCCC1,> 100 µM,–
O=C(CCc1ccc(-c2ccc3c(c2)OCO3)cc1)N1CCCC1,> 100 µM,IC50 [2]: 91 µM
O=C(CCc1ccc(-c2ccc(F)cc2)cc1)N1CCCC1,3.4 µM,–
O=C(CCCCCCc1cccc(O)c1)N1CCCC1,> 100 µM,–
COc1ccc(CCCCCCC(=O)N2CCCC2)cc1,35.4 µM,–
Cc1ccccc1CCCCCCC(=O)N1CCCC1,68.4 µM,–
O=C(CCC1CCC(c2ccccc2)CC1)N1CCCC1 (configuration not stated),0.48 µM,IC50 [2]: 66 µM
O=C(CCc1ccc(OC2CCCCC2)cc1)N1CCCC1,0.7 µM,–
O=C(CCCCCCc1ccccc1Cl)N1CCCC1,> 100 µM,–
"N-acylethanolamine-hydrolyzing acid amidase (Rattus norvegicus), Q5KTC7 (protein) MGTPAIRAACHGAHLALALLLLLSLSDPWLWATAPGTPPLFNVSLDAAPELRWLPMLQHYDPDFVRAAVAQVIGDRVPQWILEMIGEIVQKVESFLPQPFTSEIRGICDYLNLSLAEGVLVNLAYEASAFCTSIVAQDSQGRIYHGRNLDYPFGNALRKLTADVQFVKNGQIVFTATTFVGYVGLWTGQSPHKFTISGDERDKGWWWENMIAALSLGHSPISWLIRKTLTESEDFEAAVYTLAKTPLIADVYYIVGGTSPQEGVVITRDRGGPADIWPLDPLNGAWFRVETNYDHWEPVPKRDDRRTPAIKALNATGQAHLSLETLFQVLSVFPVYNNYTIYTTVMSAAEPDKYMTMIRNPS",–,Vmax [12]: 5.88 nmol/min/mg; Km [13]: 322 µM
